High-throughput results as filed in PubChem BioAssay.
PAD4 inh – PAD4 (human) enzyme inhibition; Q9UM07; recombinant PAD4, RCA probe fluorescence polarization; AID 485272; inhibition, % at 6.36 µM; 330,000 tested, 0.41% active;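 active = percent inhibition above a cutoff equal to the mean of all tested compounds plus 3 SD, cut at about 15% in these data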;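 note: 0% = PAD4 with RCA probe and DMSO and 100% = probe without PAD4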
TCR-CD3 inh – blocks the human TCR-CD3 interaction | TAMRA-labeled TCR probe fluorescence, biochemical | inhibition, % at 9.4 µM | 360,000 tested, 0.37% active; in the data active = inhibition above about 19%;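 note: recombinant mutant TCR 2C K166C tagged with TAMRA read by polarization; 0% = receptor in buffer alone and 100% = receptor with positive control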
GSTO1 inh – counter-screen for RBBP9 inhibitors: inhibitors of human GSTO1; P78417; recombinant GSTO1, activity-based probe fluorescence polarization; inhibition, % at 5.96 µM; 300,000 tested, 1.1% active;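 active = inhibition above the campaign mean inhibition plus 3 SD, cut at about 35% in these data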;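 note: 0% = GSTO1-1 with DMSO and 100% = wells lacking GSTO1-1 enzyme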
Target sequence (P78417 whole entry, looked up): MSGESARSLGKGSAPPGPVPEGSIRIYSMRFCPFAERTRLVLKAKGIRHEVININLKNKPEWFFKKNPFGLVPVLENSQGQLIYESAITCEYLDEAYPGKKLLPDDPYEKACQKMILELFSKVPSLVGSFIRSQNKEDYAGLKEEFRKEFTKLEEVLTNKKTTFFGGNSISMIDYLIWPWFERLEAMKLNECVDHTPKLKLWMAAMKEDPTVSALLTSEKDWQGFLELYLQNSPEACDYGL
TDP2 absorb – TDP2 (human) inhibition, absorbance primary screen; O95551; recombinant TDP2, T5PNP hydrolysis, p-nitrophenol absorbance 415 nm; inhibition, % at 12.8 µM; 370,000 tested, 0.34% active; AID 720702;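 active = inhibition above the mean of all tested compounds plus 3 SD, set per campaign, cut at about 25% in these data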;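 note: 0% = DMSO with enzyme and 100% = buffer with substrate but no TDP2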
Target sequence (O95551 whole entry, looked up): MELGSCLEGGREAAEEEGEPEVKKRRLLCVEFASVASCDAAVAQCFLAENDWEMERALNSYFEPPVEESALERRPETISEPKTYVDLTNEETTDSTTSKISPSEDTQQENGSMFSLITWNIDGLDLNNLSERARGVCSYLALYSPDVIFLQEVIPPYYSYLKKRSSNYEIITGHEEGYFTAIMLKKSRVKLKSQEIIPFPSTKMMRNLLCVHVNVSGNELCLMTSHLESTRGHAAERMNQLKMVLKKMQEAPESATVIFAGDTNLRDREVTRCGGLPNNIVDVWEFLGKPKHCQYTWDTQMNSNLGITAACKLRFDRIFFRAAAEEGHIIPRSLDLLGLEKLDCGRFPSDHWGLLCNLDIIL
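Material: recombinant human TDP2; quantity: TDP2 enzyme at 120 nM final; medium: Tris-HCl pH 7.5 with MgCl2; compound: single concentration, 12.8 µM nominal, with 1% DMSO; incubation: 2 h enzyme incubation at 37 °C; signal: epi absorbance; measure: percent inhibition; benchmarks: high control without enzyme, low control DMSO plus TDP2; repeats: singlicate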
SIAE primary – human SIAE inhibition, primary screen | Q9HAT2 | SIAE FP-Rh probe binding, fluorescence polarization | inhibition, % at 9.66 µM | 370,000 tested, 0.69% active | AID 1053197;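 active = inhibition above a cutoff: mean of compounds within the control limits plus 3 SD of those, cut at about 17% in these data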;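 note: 0% = plate median of compound wells and 100% = probe without SIAE protein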
Apaf1 inhib – human Apaf-1 inhibition; O14727; reconstituted apoptosome caspase-3 activity, DEVD-Rh110 fluorescence; inhibition, % at 20 µM; 330,000 tested, 0.71% active; AID 489030; active = inhibition of at least 40% at 20 µM;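 note: plate controls were DMSO wells for no effect and DEVD-CHO caspase inhibitor wells for full effect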
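Material: biochemical Apaf-1 apoptosome reconstitution. Medium: Hepes buffer, pH 7.5. Also added: cytochrome c activation, bis-DEVD rhodamine 110 substrate. Timing: 30 min compound preincubation, 50 min activation, room temperature. Measured by: rhodamine 110 fluorescence at Ex 480/Em 540 nm.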
GSTO1 confirm – GSTO1 (human) inhibition, confirmation; inhibition, % at 5.96 µM; recombinant GSTO1, probe fluorescence polarization; shares compounds with GSTO1 inh; AID 2176; 2,400 tested, 54% active;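 active = inhibition above the primary screen's cutoff, its mean inhibition plus 3 SD, cut at about 35% in these data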;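 note: loss of polarization as inhibitors block binding of rhodamine sulfonate ester activity probe; 0% = GSTO1 with DMSO and 100% = wells lacking GSTO1 enzyme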
Numbers without * were called inactive; · = not tested or not shown; ! = not active in a repeat. A selection: hits, their analogues and other compounds. The true share with any hit is near 2.4%.

SMILES	PAD4 inh	TCR-CD3 inh	GSTO1 inh	TDP2 absorb	SIAE primary	Apaf1 inhib	others
CCOC(=O)c1c(C)n(Cc2ccccc2)c2ccc(O)cc12	-3	4	5	-6	1	5
CN1C(=O)/C(=C/c2cccn2-c2ccc3ccccc3c2)C(=O)NC1=S	-10	-6	55*	7	11	5
CC(C)[C@@]1(NC(=O)[C@@H]2C[C@@H]3c4cccc5[nH]cc(c45)C[C@H]3N(C)C2)O[C@@]2(O)[C@@H]3CCCN3C(=O)[C@H](Cc3ccccc3)N2C1=O	0	-13	-3	-4	-2	23
Clc1ccc(C[n+]2c(-c3ccccc3)cc(-c3ccccc3)cc2-c2ccccc2)cc1	0	-4	2	2	6	52*
COc1ccc(CCNCC2CCCO2)cc1 (stereo unspecified)	-4	12	3	12	2	2
CCOC(=O)c1nc2ccccc2c(=O)n1-c1ccc(C)cc1	4	-2	8	4	-3	-1
O=C1CC(C(=O)N2CCC3(CC2)OCCO3)CN1CCc1ccccc1 (stereo unspecified)	0	-1	1	1	0	2
COc1cc(/C=C/[N+](=O)[O-])ccc1O	-5	1	23	4	1	-6
CCOC(=O)c1cc(C(O)(C(=O)OC)C(F)(F)F)c(/N=C/N(C)C)o1 (stereo unspecified)	4	7	-4	-1	2	1
COc1c2c(cc3c1OCO3)CCN(C)C2	0	-5	7	0	-6	-8
CCN1CCN(Cc2cccnc2)CC1	-1	6	6	-10	-4	-4
CCOc1ccccc1N1C(=O)CC(=O)NC1=O	-2	4	5	3	1	8
CN(C)[C@@H]1C(=O)C(C(N)=O)=C(O)[C@@]2(O)C(=O)C3=C(O)c4c(O)ccc(Cl)c4[C@@](C)(O)[C@H]3C[C@@H]12	-4	11	45*	-5	9	·
O=C(N/N=C/c1c(O)n(CCc2ccc(F)cc2)c(=O)[nH]c1=O)c1ccccc1	1	10	-2	-10	3	1
CCCCCCn1c(N)c(C(=O)NCCN2CCOCC2)c2nc3ccccc3nc21	-2	1	5	-17	3	52*
CN1CCC2(CC1)C(C#N)=C(N)NC(S)=C2C#N	-22	-23	-16	30*!	-8	16
O=C1C(Cl)=CC(=Nc2ccc(O)cc2)C=C1Cl	1	-3	·	4	21*	3
CNCCc1ccc(O)c(O)c1	-5	-1	73*	-2	5	-6	GSTO1 confirm=8
Nc1c(C(=O)NCc2ccco2)c2nc3ccccc3nc2n1CCN1CCOCC1	1	-3	-8	-3	6	44*
O=C1C=Cc2ccccc2C1=O	-2	·	29	·	·	62*
CC1CN(O)C2CCc3nonc3C12O (stereo unspecified)	-5	1	7	0	-5	-7
COc1ccc(CC2c3cc(OC)c(OC)cc3CCN2C)cc1O (stereo unspecified)	1	1	9	0	2	-2
Cc1ccc(OCC(=O)Nc2ccc(Cl)cc2C(=O)c2ccccc2)cc1	-1	-2	-3	-2	-1	16
O=C1NC(=S)NC(=O)C1=Cc1ccc2c(c1)CCN2CCCCl	2	·	51*	·	·	24
NC(Cc1cc(O)c(O)cc1O)C(=O)O (stereo unspecified)	-20	·	72*	·	·	84*
SMILES	PAD4 inh	TCR-CD3 inh	GSTO1 inh	TDP2 absorb	SIAE primary	Apaf1 inhib	others
CCN(CC)c1ccc(/C=C/[N+](=O)[O-])cc1	3	-7	36*	12	-8	2
O=C1NC(=O)C(=Cc2ccc(Oc3ccc([N+](=O)[O-])cc3)cc2)C(=O)N1	-9	·	49*	·	·	43*
O=C(Cc1ccccc1)N1CCN(Cc2ccc(F)cc2)CC1	-2	3	4	6	0	2
Oc1ccc(/C=N/NP(=S)(c2ccccc2)c2ccccc2)c(O)c1O	1	6	37*	1	-1	18
CCCCCn1c(=O)c(C(=O)Nc2ccccc2Cl)c(O)c2ccccc21	3	-5	0	-3	-4	4
COC(=O)C1=C(c2ccccc2)C[C@@H]2CC[C@H]1N2C(=O)N1CCCC1	2	6	1	-3	3	-2
O=C(O)c1cc[c]([Hg][Cl])cc1	22*	·	11	·	·	-5
CC(=NCCC1=CCCCC1)c1c(O)n(-c2ccccc2)c(=O)[nH]c1=O	3	0	10	3	6	-10
COC(=O)C1C(O)C(C)C(O)C(C)/C=C\C=C(/C)C(=O)Nc2c(C)c(OC(C)=O)c3c(c2O)C(=O)C(C)=C2OCOC(=C23)/C(C)=C/C(C)(O)C(O)C(C)C1O (stereo unspecified)	-9	-3	69*	15	3	16
C=CCn1c(O)c(N=Nc2c(C)n(C)n(-c3ccccc3)c2=O)c(=O)[nH]c1=S	-2	-4	36*	-7	-6	-3
CC(C)C[C@H]1C(=O)N2CCCC2[C@]2(O)O[C@](NC(=O)[C@@H]3C=C4c5cccc6[nH]cc(c56)CC4N(C)C3)(C(C)C)C(=O)N12 (stereo partly specified)	18*	·	48*	·	·	87*
O=S(=O)(c1ccc(Cl)cc1)N1CC1c1ccccc1 (stereo unspecified)	0	2	35*	5	-6	0
COC(=O)C1=C(c2ccc(OC)c(OC)c2)C[C@@H]2CC[C@H]1N2C(=O)NCc1ccc(F)cc1	1	1	·	0	2	7
O=c1[nH]c(O)c(/C=C2\C=Nc3ccc(OCc4ccccc4)cc32)c(=O)[nH]1	-6	0	-4	2	-34	5
COc1ccccc1N1C(=O)NC(=O)/C(=C/c2ccc([N+](=O)[O-])s2)C1=O	-6	-22	42*	18	0	12
COc1cccc(N2C(=O)NC(=O)/C(=C/c3ccc([N+](=O)[O-])s3)C2=O)c1	-7	-52	44*	-1	-32	11	GSTO1 confirm=36*
O=c1[nH]c(=S)n(Cc2ccc(F)cc2)c(O)c1C=NCc1cccnc1	1	-2	5	10	-7	13
COC(=O)C1=C(c2c(C)noc2C)C[C@@H]2CC[C@H]1N2C(=O)NCc1ccc(F)cc1	-1	1	·	11	0	-2
